Laboratory results from ChEMBL document CHEMBL1127620, “Synthesis and antibacterial activity of thiazolopyrazine-incorporated tetracyclic quinolone antibacterials” (1994).
Converted amounts (≈) assume the structure as drawn.

Legend:
Format in all cases: functional
[1] = organism: Mus musculus; assay: Compound was tested for oral efficacy on systemic infections caused by Escherichia coli KC-14 in mice
In short: (§1)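 Male ddY mice (25 g) infected intraperitoneally with 0.5 mL overnight brain heart infusion culture diluted in 5% gastric mucin, about 35 to 500 times the LD50. Compound given orally 1 h post-infection, as 1% aqueous gum arabic suspension or distilled water solution. Four dose groups of five mice. Survival followed daily for 7 days; ED50 by Weil method.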

[2] = tested on: Klebsiella pneumoniae; assay: In vitro minimum inhibitory concentration against gram-negative Kp, Klebsiella pneumoniae B54.
In short: (§2)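 Two-fold agar dilution on Sensitivity Disk Agar-N (Japan Society of Chemotherapy method). Overnight broth cultures diluted in buffered saline with 0.01% gelatin to about 10⁶ CFU/mL. One loopful (5 μL/spot) inoculated onto plates containing graded agent concentrations. Incubation 37 °C, 18 h. MIC = lowest concentration inhibiting visible growth.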

[3] = organism: Mus musculus; assay: Compound was tested for oral efficacy on systemic infections caused by Staphylococcus aureus IID803 in mice; in short: as §1
[4] = tested on: Staphylococcus aureus; assay: In vitro minimum inhibitory concentration against gram-positive Sa (F), Staphylococcus aureus FDA 209P JC-1.; in short: as §2
[5] = tested on: Staphylococcus aureus; assay: In vitro minimum inhibitory concentration against gram-positive Sa (I), Staphylococcus aureus IID803.; in short: as §2
[6] = tested on: Staphylococcus epidermidis; assay: In vitro minimum inhibitory concentration against gram-positive Se, Staphylococcus epidermidis IAM 1296.; in short: as §2
[7] = organism: Mus musculus; assay: Compound was tested for oral efficacy on systemic infections caused by Escherichia coli KC-14 in mice.; in short: as §1
[8] = organism: Mus musculus; assay: Compound was tested for oral efficacy on systemic infections caused by Staphylococcus aureus IID803 in mice.; in short: as §1
[9] = tested on: Escherichia coli; assay: Compound was tested for in vitro antibacterial activity (minimum inhibition concentration) against gram-negative Ec(K), Escherichia coli KC-14.
In short: as §2, with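 “10⁶ CFU/mL; one” for “10⁶ CFU/mL. One”, “plates with” for “plates containing”, “18 h;” for “18 h.”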

[10] = tested on: Escherichia coli; assay: Compound was tested for in vitro antibacterial activity (minimum inhibition concentration) against gram-negative Ec(K), Escherichia coli KC-14; in short: as §2

SMILES	ED50 [1]	MIC [2]	ED50 [3]	MIC [4]	MIC [5]	other results
CN1Cc2csc3c(C(=O)O)c(=O)c4cc(F)c(N5CCNCC5)c1c4n23	> 2 mg/kg	0.025 µg/mL (≈ 0.0644 µM)				
CN1Cc2csc3c(C(=O)O)c(=O)c4cc(F)c(N5CCC(N)C5)c1c4n23 (centres undefined)	> 2 mg/kg	0.025 µg/mL (≈ 0.0644 µM)				
CN1Cc2csc3c(C(=O)O)c(=O)c4cc(F)c(N5CCSCC5)c1c4n23			> 12 mg/kg	0.025 µg/mL (≈ 0.0617 µM)	0.0125 µg/mL (≈ 0.0308 µM)	MIC [6]: 0.025 µg/mL (≈ 0.0617 µM)
CN1Cc2csc3c(C(=O)O)c(=O)c4cc(F)c(N5CCCC5)c1c4n23						ED50 [7]: > 2 mg/kg
CNCC1CCN(c2c(F)cc3c(=O)c(C(=O)O)c4scc5n4c3c2N(C)C5)C1 (centres undefined)		0.025 µg/mL (≈ 0.06 µM)	> 12 mg/kg			
CC1CN(c2c(F)cc3c(=O)c(C(=O)O)c4scc5n4c3c2N(C)C5)CCN1C (centres undefined)	2 mg/kg					ED50 [8]: 3 mg/kg
CCC1CN(c2c(F)cc3c(=O)c(C(=O)O)c4scc5n4c3c2N(C)C5)CCN1C (centres undefined)				0.05 µg/mL (≈ 0.116 µM)	0.05 µg/mL (≈ 0.116 µM)	
C[C@@H]1CN(c2c(F)cc3c(=O)c(C(=O)O)c4scc5n4c3c2N(C)C5)C[C@H](C)N1C	2 mg/kg			0.025 µg/mL (≈ 0.0581 µM)		ED50 [8]: 2 mg/kg
C[C@@H]1CN(c2c(F)cc3c(=O)c(C(=O)O)c4scc5n4c3c2N(C)C5)C[C@H](C)N1	> 2 mg/kg			0.05 µg/mL (≈ 0.12 µM)	0.05 µg/mL (≈ 0.12 µM)	MIC [9]: 0.05 µg/mL (≈ 0.12 µM)
CN1Cc2csc3c(C(=O)O)c(=O)c4cc(F)c(N5CCC(O)C5)c1c4n23 (centres undefined)			> 12 mg/kg			
CCN1CCN(c2c(F)cc3c(=O)c(C(=O)O)c4scc5n4c3c2N(C)C5)CC1		0.05 µg/mL (≈ 0.12 µM)	3 mg/kg		0.05 µg/mL (≈ 0.12 µM)	MIC [9]: 0.05 µg/mL (≈ 0.12 µM); ED50 [7]: 1 mg/kg
CCN1[C@H](C)CN(c2c(F)cc3c(=O)c(C(=O)O)c4scc5n4c3c2N(C)C5)C[C@@H]1C.Cl				0.05 µg/mL	0.05 µg/mL	
CCC1CN(c2c(F)cc3c(=O)c(C(=O)O)c4scc5n4c3c2N(C)C5)CCN1.Cl (centres undefined)				0.05 µg/mL	0.05 µg/mL	
CCNCC1CCN(c2c(F)cc3c(=O)c(C(=O)O)c4scc5n4c3c2N(C)C5)C1.Cl (centres undefined)		0.05 µg/mL	> 12 mg/kg			
CC1CN(c2c(F)cc3c(=O)c(C(=O)O)c4scc5n4c3c2N(C)C5)CCN1.Cl (centres undefined)	> 2 mg/kg					
CN1CCN(c2c(F)cc3c(=O)c(C(=O)O)c4scc5n4c3c2N(C)C5)CC1		0.05 µg/mL (≈ 0.124 µM)	3 mg/kg		0.05 µg/mL (≈ 0.124 µM)	MIC [10]: 0.05 µg/mL (≈ 0.124 µM); ED50 [7]: 1 mg/kg
CN1Cc2csc3c(C(=O)O)c(=O)c4cc(F)c(N5CCOCC5)c1c4n23		0.05 µg/mL (≈ 0.128 µM)	> 12 mg/kg			
CC1COc2c(N3CCN(C)CC3)c(F)cc3c(=O)c(C(=O)O)cn1c23 (centres undefined) [OFLOXACIN]	1 mg/kg		11 mg/kg			
